This note sets out measurements from ChEMBL document CHEMBL1127070, “Synthesis and binding properties of MK-801 isothiocyanates; (+)-3-isothiocyanato-5-methyl-10,11-dihydro-5H-dibenzo[a,d]cyclohepten- 5,10-imine hydrochloride: a new, potent and selective electrophilic affinity ligand for the NMDA receptor-coupled phencyclidine binding site” (J Med Chem, 1993).

In assay [1] the target is T1, Glutamate NMDA receptor (Rattus norvegicus) (UniProt P35439+Q00959+Q00960+Q00961+Q62645+Q8VHN2+Q9R1M7). The experiment in a line: Tested for the % inactivation of [3H]dizocilpine binding to NMDA receptor at 10 uM). The format is protein-complex assay. Summed up: (§1)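 Thawed rat brain homogenates pretreated with isothiocyanate for 30 min at 5 °C. Washed three times with buffer containing 100 μM glutamate, 30 μM glycine and 300 μM MgCl2, which removes reversible ligand. Binding of 2 nM (+)-[3H]-3 then measured as in the reversible assay. % inactivation is versus similarly washed untreated controls. Triplicates, mean ± SEM of ≥2 experiments.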

Assay [2] addresses T1, Glutamate NMDA receptor (Rattus norvegicus). The assay can be described thus: Tested for % inactivation of the displacement of [3H]1-[1-(2-thieny])cyclohexyl] peridine from NMDA receptor by 100 nM. The format is protein-complex assay.
For assay [3] the target is unchanged. The assay can be described thus: Tested for % inactivation of the displacement of (+)-[3H]dizocilpine from NMDA receptor by 100 nM. It is filed as protein-complex assay. Put shortly:
as §1

Assay [4] deals with Glutamate NMDA receptor. The experiment in a line: Tested for the inhibition of [3H]dizocilpine binding to N-methyl-D-aspartate (NMDA) receptor-coupled phencyclidine binding site. It is filed as protein-complex assay. Summed up: (§2)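 Rat brain membranes (Sprague–Dawley, whole brain minus cerebellum) in 5 mM Tris-HCl pH 7.4, washed by repeated 20000g spins. Incubation with 2 nM (+)-[3H]-3, 10 μM glutamate and 10 μM glycine for 90 min at 5 °C. Nonspecific binding defined with 10 μM (+)-3. Filtration, then scintillation counting.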

Another assay addresses Mu-type opioid receptor (Rattus norvegicus, UniProt P33535). The experiment in a line: Tested for in vitro inhibition of the displacement of [3H]FOXY from mu opioid receptor. Summed up: (§3)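 Reversible and wash-resistant displacement assays used published protocols, with extra washes added to remove unreacted compound. Final radioligand levels were [3H]flunitrazepam 1 nM, (+)-[3H]pentazocine 3 nM, [3H]FOXY 2 nM, [3H]QNB 0.5 nM and [3H]mazindol 5 nM. Test compound went up to 100 μM. Runs were in triplicate, with at least two experiments. Ki came from Cheng-Prusoff.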
A general note: Displacement assays read how much labelled ligand stays bound in the presence of the test substance.

The target of assay [5] is Glutamate NMDA receptor. The experiment in a line: Tested for in vitro inhibition of the displacement of [3H]1-[1-(2-thieny])cyclohexyl] peridine from NMDA receptor. The format is protein-complex assay.
Assay [6] concerns the target Muscarinic acetylcholine receptor. The experiment in a line: Tested for in vitro inhibition of the displacement of [3H]quinuclidinyl benzilate muscarinic receptor. The format is protein assay.
Assay [7] has as its target Sodium-dependent dopamine transporter (Rattus norvegicus) (UniProt P23977). The assay can be described thus: Tested for in vitro inhibition of the displacement of [3H]mazindol from dopamine transporter.
For assay [8], the target named is GABA-A receptor; anion channel. The experiment in a line: In vitro inhibition of [3H]flunitrazepam displacement from GABA-A receptor. It is filed as protein-complex assay, Rattus norvegicus. Put shortly:
as §3

For assay [9], the target named is Glutamate NMDA receptor. The assay can be described thus: Tested for in vitro inhibition of the displacement of (+)-[3H]dizocilpine from NMDA receptor. The format is protein-complex assay. Put shortly:
as §2

Assay [10] has as its target Sigma non-opioid intracellular receptor 1 (Rattus norvegicus, UniProt Q9R0C9). The experiment in a line: Tested for in vitro inhibition of the displacement of (+)-[3H]pentazocine from sigma opioid receptor. Put shortly: as §3
In assay [11] the target is Muscarinic acetylcholine receptor. The assay can be described thus: Tested for in vitro inhibition of the displacement of [3H]QNB from CNS receptor. The format is protein assay. Put shortly: as §3

Mu-type opioid receptor, sequence (P33535 whole entry): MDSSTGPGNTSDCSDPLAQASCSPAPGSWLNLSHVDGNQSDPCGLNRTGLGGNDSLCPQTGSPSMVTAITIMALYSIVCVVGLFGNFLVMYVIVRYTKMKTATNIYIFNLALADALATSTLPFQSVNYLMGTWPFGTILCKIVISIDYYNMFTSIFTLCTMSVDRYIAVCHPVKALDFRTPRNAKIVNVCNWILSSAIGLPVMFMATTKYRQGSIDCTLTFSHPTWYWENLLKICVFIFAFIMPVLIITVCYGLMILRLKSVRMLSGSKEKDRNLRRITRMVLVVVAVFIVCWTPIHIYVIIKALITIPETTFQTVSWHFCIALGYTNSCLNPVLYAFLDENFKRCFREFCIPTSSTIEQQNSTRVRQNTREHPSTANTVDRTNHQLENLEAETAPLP
Sodium-dependent dopamine transporter (Rattus norvegicus), sequence (P23977 whole entry, looked up): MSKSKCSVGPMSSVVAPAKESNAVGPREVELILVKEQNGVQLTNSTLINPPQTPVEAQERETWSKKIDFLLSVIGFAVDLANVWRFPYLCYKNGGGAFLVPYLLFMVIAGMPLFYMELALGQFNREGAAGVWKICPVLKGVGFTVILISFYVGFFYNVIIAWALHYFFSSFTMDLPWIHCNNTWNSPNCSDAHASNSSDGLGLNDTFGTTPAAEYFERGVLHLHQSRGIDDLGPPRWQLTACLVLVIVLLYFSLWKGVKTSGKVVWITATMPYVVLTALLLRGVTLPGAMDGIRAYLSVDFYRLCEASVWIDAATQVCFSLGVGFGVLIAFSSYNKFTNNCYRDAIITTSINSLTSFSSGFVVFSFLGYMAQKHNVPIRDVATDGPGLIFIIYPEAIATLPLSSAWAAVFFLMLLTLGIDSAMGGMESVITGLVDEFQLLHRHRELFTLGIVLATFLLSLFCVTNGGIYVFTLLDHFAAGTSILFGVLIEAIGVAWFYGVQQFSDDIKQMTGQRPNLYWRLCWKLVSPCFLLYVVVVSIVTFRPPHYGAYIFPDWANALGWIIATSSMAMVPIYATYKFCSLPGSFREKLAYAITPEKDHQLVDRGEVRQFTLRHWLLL
Sigma non-opioid intracellular receptor 1, sequence (Q9R0C9 whole entry): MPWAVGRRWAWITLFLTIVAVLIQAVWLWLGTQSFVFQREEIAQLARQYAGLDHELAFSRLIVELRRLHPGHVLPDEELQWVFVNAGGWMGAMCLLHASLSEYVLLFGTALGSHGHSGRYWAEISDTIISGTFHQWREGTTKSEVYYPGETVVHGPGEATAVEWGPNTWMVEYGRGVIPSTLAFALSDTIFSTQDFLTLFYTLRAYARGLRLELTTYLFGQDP

In the case of `C[C@]12N[C@H](Cc3ccc(N=C=S)cc31)c1ccccc12` (stereo in doubt; (+)-8a) [listing 1 of 2 here], the results for the Activity in [1], in assay [2] and in assay [3] were 56%, 50% and 53%, respectively.
Broadly, the Ki is the dissociation constant of the complex between target and ligand, obtained from inhibition or displacement. On Glutamate NMDA receptor [4], `C[C@]12N[C@H](Cc3cc(N=C=S)ccc31)c1ccccc12` showed an inhibitory constant (Ki) of 843 nM.
Consider `C[C@]12N[C@H](Cc3ccc(N=C=S)cc31)c1ccccc12` (stereo in doubt; (-)-8a), for which, on Glutamate NMDA receptor [4], affinity was put at a Ki of 838 nM.
For the compound `S=C=Nc1cccc(C2(N3CCCCC3)CCCCC2)c1`, the inhibitory constant (Ki) on Glutamate NMDA receptor [4] was determined as 535 nM.
As for `C[C@]12N[C@H](Cc3ccc(N=C=S)cc31)c1ccccc12` (stereo in doubt; (+)-8a) [listing 2 of 2 here], the Ki on Mu-type opioid receptor is over 100000 nM; on Glutamate NMDA receptor [4] it was 37 nM; at Glutamate NMDA receptor [5], 132 nM; in assay [6], over 100000 nM; in assay [7], 6950 nM; in assay [8], over 100000 nM. In addition, the values for the inhibitory constant (Ki) (at Glutamate NMDA receptor [9]; in assay [10]) were 37 nM and 4810 nM, respectively.
`CC[C@]1(c2cccc(N=C=S)c2)OC[C@H]([C@@H]2CCCCN2)O1`: the Ki at Glutamate NMDA receptor [4] amounted to 94 nM. Moreover, in [1], the Activity came to 55%.
Take `C[C@]12N[C@H](Cc3ccccc31)c1ccccc12` [DIZOCILPINE]: the Ki was over 100000 nM on Mu-type opioid receptor, over 100000 nM in assay [11], 40900 nM in [7] and over 100000 nM in [8].
